Only some compounds are listed: those with a hit (about 2.2% of all), similar ones and a draw of the others.
Hsp90 inh: tumor Hsp90 inhibitors, primary screen, cell lysate, fluorescence polarization, NCI-N417 lysate. inhibition, % at 30 µM. 64,000 tested, 0.35% active. Heat shock protein HSP 90-alpha (Homo sapiens), P07900. Cy3B-geldanamycin FP displacement. AID 429, 2006;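 active means inhibition above 50%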;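 further: 0% = tracer plus lysate wells and 100% = tracer alone without lysate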
Spn DPM-DC inh: S. pneumoniae DPM-DC inhibitors, primary screen, biochemical, PK/LDH-coupled NADH fluorescence; AID 556, 2006; purified DPM-DC; diphosphomevalonate decarboxylase (Streptococcus pneumoniae D39); calls only at 10 µM; 65,000 tested, 0.49% active;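 active means the 320 compounds with the highest percent inhibition in the single-dose primary screen, excluding strongly autofluorescent ones, cut at about 32% in these data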;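 further: kinetic rate of NADH fluorescence loss reporting ADP formed by the decarboxylase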
MK inhibit: S. pneumoniae MK inhibitors, primary screen, biochemical, PK/LDH-coupled NADH absorbance; mevalonate kinase [Streptococcus pneumoniae D39]; purified MK, PK/LDH-coupled NADH absorbance 340 nm; 65,000 tested, 0.48% active; inhibition, % at 10 µM;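 active means ranked among the strongest by inhibition in the single 10 µM screen, a fixed top-ranked set picked for dose follow-up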
Spn PMK inh: S. pneumoniae PMK inhibitors, primary screen, biochemical, mevalonate pathway, pilot trial included; phosphomevalonate kinase (Streptococcus pneumoniae D39); purified PMK, PK/LDH-coupled NADH absorbance 340 nm; inhibition, % at 10 µM; 65,000 tested, 0.49% active; AID 539, 2006;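 active means top-ranked compounds by inhibition in the single 10 µM screen, taking a fixed number of the strongest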;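 further: 0% = full reaction with DMSO carrier and 100% = background rate without enzyme reaction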
S1P1 ag pot: S1P1 agonists and agonism potentiators, primary screen, cell-based, primary and confirmation screens, CRE-bla reporter | activation, % at 9.5 µM | 56,000 tested, 0.57% active | S1P1 CRE-bla cells, forskolin, beta-lactamase FRET, potentiator mode; S1P1 agonist co-added at EC20, 2 nM; 100% = saturating reference agonist, 0% = basal | AID 449, 2006 | Sphingosine 1-phosphate receptor 1 (Homo sapiens), P21453;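 active means activation above a cutoff set at the mean activation of all tested compounds plus 3 SD, cut at about 54% in these data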;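 further: forskolin at 4 µM as EC80 and the EC20 agonist is SEW2871; 100% = SEW2871 at its EC100 plus forskolin at EC80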
Target sequence (P21453 whole entry, looked up): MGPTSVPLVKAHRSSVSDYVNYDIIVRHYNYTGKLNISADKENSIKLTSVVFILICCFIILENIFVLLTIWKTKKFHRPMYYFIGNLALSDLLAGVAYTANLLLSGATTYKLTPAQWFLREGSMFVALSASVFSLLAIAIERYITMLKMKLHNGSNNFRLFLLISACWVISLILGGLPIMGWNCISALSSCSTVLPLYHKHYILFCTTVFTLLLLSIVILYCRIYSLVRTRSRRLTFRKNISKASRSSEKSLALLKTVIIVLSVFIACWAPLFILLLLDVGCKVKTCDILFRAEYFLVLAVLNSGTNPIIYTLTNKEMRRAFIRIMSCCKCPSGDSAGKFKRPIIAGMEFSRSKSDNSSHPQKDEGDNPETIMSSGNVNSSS
S1P3 agonist: human S1P3 receptor agonists, primary screen, cell-based, primary and confirmation, NFAT-BLA reporter. Sphingosine 1-phosphate receptor 3 (Homo sapiens), Q99500. S1P3 NFAT-BLA reporter cells, agonism, FRET ratio; relative to 1 µM S1P, basal subtracted. activation, % at 4.5 µM. 60,000 tested, 0.1% active. AID 373, 2006;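 active means activation above the screen-wide mean plus 3 SD, cut at about 4.5% in these data, passing the limit was not always enough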
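Assay system: stable CHO line with human S1P3, Gα16, NFAT-BLA reporter; Detection: FRET β-lactamase substrate fluorescence, excitation 405 nm, 460/535 nm emission ratio, background-subtracted; Read-out: percent activation versus median 1 µM S1P response, basal-subtracted, per plate; Incubation: cells plated overnight, compound 4 h 37 °C, substrate 2 h RT.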
* hit, by the source's call; i = inactive; · = no result shown; + = active, no number.

SMILES | Hsp90 inh | Spn DPM-DC inh | MK inhibit | Spn PMK inh | S1P1 ag pot | S1P3 agonist
CC(=O)Nc1nc(COc2ccccc2)cs1 | -0.7 | i | 7.0 | 16.0 | · | -0.7
N#C/C(=C\c1ccc(O)c(O)c1)C(=O)c1ccc(O)c(O)c1 | 87.1* | · | · | · | · | ·
CC(C)COC(=O)n1ccc(C(=O)N2CCCCC2)n1 | -1.9 | i | 4.0 | 25.0* | 0.0 | -0.6
O=C(c1cccn2c(=O)c3ccccc3nc12)N1CCN(c2ccccn2)CC1 | -0.3 | i | 3.0 | 13.0 | · | ·
COc1ccc(CCNC(=O)Cn2cnc3c(cnn3-c3ccccc3Cl)c2=O)cc1OC | -3.6 | i | 4.0 | 20.0 | -1.7 | 0.6
CC(C)(C)OC(=O)n1ccc2c(NCCCN)ncnc21 | -0.7 | · | · | · | · | ·
Cc1ccc(C(=O)Nc2nc(COc3ccccc3)cs2)s1 | -0.1 | i | 4.0 | 7.0 | 97.8* | -0.6
O=C1C(SCCO)=C(SCCO)C(=O)c2ccccc21 | 88.6* | · | · | · | · | ·
Cc1ccc(OCCCN(C)C)c(Br)c1 | -0.9 | i | 45.0* | 13.0 | -8.8 | -0.2
O=c1c(-c2ccc3c(c2)OCCO3)coc2c(CN3CCOCC3)c(O)ccc12 | 72.2* | · | 11.0 | 2.0 | -8.8 | -0.8
CCN(CC)C(=O)CN1CCN(c2ccccc2F)CC1 | · | i | 68.0* | 0.0 | · | ·
O=C(Cc1c[nH]c2ccccc12)NCc1ccc2c(c1)OCO2 | -4.7 | i | 0.0 | 6.0 | 29.1 | 0.0
Cc1cc(C)c2cc(CN(CC3CCCO3)C(=O)NC3CCCCC3)c(=O)[nH]c2c1 (stereo not drawn) | -2.8 | i | 1.0 | 16.0 | -17.7 | -0.9
CCOC(=O)c1cnc(-n2nc(C)cc2C)nc1NC | -1.9 | i | 4.0 | 11.0 | -5.6 | -1.0
O=C(Nc1ccc(Cl)cc1)N1CCC(c2nc(-c3ccc(F)cc3)no2)CC1 | 6.5 | i | 0.0 | 11.0 | 57.1* | -0.9
CC(=O)SC1CC2=CC(=O)CC[C@]2(C)C2CC[C@@]3(C)C(CC[C@@]34CCC(=O)O4)C12 (stereo partly drawn) | -1.3 | · | · | · | · | ·
COc1ccc(C(=O)Nn2c(C3CCC3)nc3ccccc3c2=O)c(OC)c1 | -0.6 | i | 0.0 | 18.0 | -0.7 | 0.2
Cc1c(C(=O)N2CCN(c3ccc(C(F)(F)F)cn3)CC2)oc2ccccc12 | 1.9 | i | 6.0 | 9.0 | 15.7 | -0.1
O=C(CSc1nc2ccccc2c(=O)n1Cc1ccco1)NCc1ccccc1 | -1.6 | i | 7.0 | 0.0 | 23.6 | 0.2
CCOC(=O)C(Cc1ccccc1)C(=O)Nc1nccs1 (stereo not drawn) | -2.5 | + | 12.0 | 1.0 | 6.5 | 0.4
Cc1cc(C)n2nc(SCC(=O)NCc3ccco3)nc2n1 | -0.8 | i | 3.0 | 30.0* | · | ·
Cn1ncc2c(Nc3ccc(-c4ccccc4)cc3)ncnc21 | 0.4 | + | 0.0 | 13.0 | 18.3 | 0.0
CCC(C(=O)N1CCc2ccccc2C1)n1nc(C)n2c(cc3occc32)c1=O (stereo not drawn) | -3.4 | i | 0.0 | 17.0 | 4.4 | -0.2
O=C(CSc1nc(-c2ccccc2)cs1)N1CCN(C(=O)c2ccco2)CC1 | -0.2 | i | 0.0 | 29.0* | -12.1 | 0.1
CC(C)C(C(=O)Nc1nccs1)c1ccccc1 (stereo not drawn) | 1.0 | i | 5.0 | 14.0 | -3.6 | -0.8
SMILES | Hsp90 inh | Spn DPM-DC inh | MK inhibit | Spn PMK inh | S1P1 ag pot | S1P3 agonist
COc1ccc(-c2ccc(-c3nnc(-c4ccncc4)o3)cc2)cc1 | -2.2 | + | 12.0 | 15.0 | -0.2 | -0.7
O=C(CN1CCN(c2ncccn2)CC1)N1CCN(C(c2ccccc2)c2ccccc2)CC1 | · | i | 49.0* | 0.0 | · | ·
CCCCCCCCCCCCCCCCOCC(COCC(F)(F)F)OP(=O)(O)OCO (stereo not drawn) | -3.4 | · | · | · | · | ·
Cc1oc2cc(O)cc(O)c2c(=O)c1-c1ccc2c(c1)OCCCO2 | -3.5 | i | 8.0 | 2.0 | 92.8* | -0.7
COC(=O)c1ccc2c(=O)n(CCC3=CCCCC3)c(SCC(=O)N3CCCC3)nc2c1 | 0.4 | i | 2.0 | 23.0 | · | ·
O=C(CCN1C(=O)c2ccccc2C1=O)Nn1cnnc1 | -3.5 | i | 0.0 | 7.0 | 9.6 | 0.8
CCSc1nnc2c(n1)OC(c1ccc(C(=O)O)cc1)N(C(C)=O)c1ccccc1-2 (stereo not drawn) | 89.2* | i | 6.0 | 7.0 | -2.0 | 0.5
N#C/C(=C\c1ccc(O)c(O)c1)S(=O)(=O)c1ccccc1 | 42.1 | i | 1.0 | 6.0 | -1.6 | -1.2
Cc1cc(C)n2nc3nc(N4CCCCC4)nc(-c4ccco4)c3c2n1 | -5.5 | + | 0.0 | 20.0 | 7.3 | 0.0
CC(C)CNS(=O)(=O)c1ccccc1C(=O)N1CCCCC1 | -3.0 | i | 8.0 | 5.0 | 11.0 | -0.9
COc1ccc(NC(=O)N2CCCC(c3nc(-c4ccc(C(C)C)cc4)no3)C2)cc1 (stereo not drawn) | -0.2 | i | 8.0 | 10.0 | 9.0 | -1.5
N#C/C(=C\c1c[nH]c2ccccc12)C(=O)c1ccc(O)c(O)c1 | 71.5* | · | · | · | · | ·
Cc1nc2c(c(=O)n1CC1CCCO1)c1nc3ccccc3nc1n2Cc1ccc2c(c1)OCO2 (stereo not drawn) | 15.2 | i | 0.0 | 2.0 | 6.4 | -3.8
Cc1csc(NC(=O)C2CCC(C)(C(=O)O)C2(C)C)n1 (stereo not drawn) | -1.8 | i | 5.0 | 29.0* | 4.8 | -1.9
COC(=O)C1=C(C)N(c2cccc3ccccc23)C(=O)C1 | 50.7* | i | 6.0 | 0.0 | -5.0 | -0.2
O=C(O)CCCC(=O)NCCCc1ccccc1 | -3.1 | i | 8.0 | 0.0 | 3.5 | -0.9
CC1(C)CC(=O)C(C=Nc2ccc3cn[nH]c3c2)=C(O)C1 | -2.6 | i | 0.0 | 0.0 | 13.1 | -2.2
COc1cccc2c1OC1(C)CC2/C(=C(\C)O)C(=O)N1 (stereo not drawn) | 1.7 | i | 6.0 | 6.0 | 4.0 | -1.2
CC1(C)CC(=O)C(C=Nc2ccc3[nH]ncc3c2)=C(O)C1 | 10.1 | i | 4.0 | 0.0 | 99.2* | -1.8
CC(C)Cn1c(N)c(C(=O)CSc2ccc3c(c2)OCCO3)c(=O)n(C)c1=O | 1.3 | i | 0.0 | 7.0 | 104.5* | -2.2

Bioassay records from PubChem BioAssay.
